Measurements gathered from unrelated publications.
Each line is one published result; the experiments were not run side by side. pIC50: −log10 of the molar value.
Cell line: MDA-MB-231

Structure (SMILES)	assay	setting	pIC50
COc1cc([C@@H]2C[C@@H](C)OC(=O)c3cc4ccccn4c32)cc(OC)c1OC (racemic)	cell growth or viability, resazurin	72 h	< 4.00
CC(C)C(=O)Nc1ccc([N+](=O)[O-])c(C(F)(F)F)c1	cell growth or viability, CCK-8	48 h	< 4.30
CCCCCCCCCCCC(=O)Oc1c(C)c(O)c(C(=O)/C=C/c2ccccc2)c(OC)c1C	cell growth or viability, SRB	72 h	< 4.30
O=C(Nc1nnc(-c2cc3ccccc3[nH]2)s1)c1cc2c([nH]c3ccccc32)c(-c2ccc(F)cc2)n1	cell growth or viability, MTT	72 h	5.17
Cc1nc(Nc2ncc(C(=O)Nc3c(C)cccc3Cl)s2)cc(N2CCN(CCO)CC2)n1	cell growth or viability, MTT	24 h	4.60
COc1c(C)c(OS(=O)(=O)c2ccc3ccccc3c2)c(C)c(OS(=O)(=O)c2ccc3ccccc3c2)c1C(=O)/C=C/c1ccccc1	cell growth or viability, SRB	72 h	< 4.30
FC(F)(F)c1cccc(Nc2ncnc3ccc(-c4ccc(Cl)cc4)cc23)c1	cell growth or viability, MTT	24 h	4.94
COc1ccc(Br)cc1/C=C/C(=O)c1ccc(NC(C)=O)cc1	cell growth or viability, MTT	72 h	5.02
CCN1CCN(Cc2ccc(Nc3ncc(F)c(-c4cc(F)c5nc(C)n(C(C)C)c5c4)n3)nc2)CC1	cell growth or viability, CCK-8	–	5.78
CC(=O)O[C@H]1C(=O)[C@@]2(C)[C@H]([C@H](OC(=O)c3ccccc3)[C@]3(O)C[C@H](OC(=O)[C@H](O)[C@@H](NC(=O)c4ccccc4)c4ccccc4)C(C)=C1C3(C)C)[C@]1(OC(C)=O)CO[C@@H]1C[C@@H]2O	cell growth or viability	72 h	8.29
O=C(CSc1nc2ccc(N=Cc3ccc(Sc4nnnn4-c4ccccc4)o3)cc2s1)N1CCOCC1	cell growth or viability, MTT	48 h	4.68
COc1cccc2c1C(=O)c1c(O)c3c(c(O)c1C2=O)C[C@@](O)(C(=O)CO)C[C@@H]3O[C@H]1C[C@H](N)[C@H](O)[C@H](C)O1	cell growth or viability, MTT	–	5.17
CN(C)c1ccc2cc(C(=O)N[C@@H](CCCNC(=N)CCl)C(=O)NCc3ccccc3)ccc2c1	cell growth or viability	48 h	5.15
COc1ccc(-c2nc3ccccc3[nH]2)cc1O	cell growth or viability, MTT	48 h	4.05
C=CCNC1=C2C[C@@H](C)C[C@H](OC)[C@H](O)[C@@H](C)/C=C(\C)[C@H](OC(N)=O)[C@@H](OC)/C=C\C=C(/C)C(=O)NC(=CC1=O)C2=O	cell growth or viability, MTT	–	6.47
O=C(Nc1nnc(-c2cc3ccccc3[nH]2)s1)c1cc2c([nH]c3ccccc32)c(-c2ccc(Cl)cc2)n1	cell growth or viability, MTT	72 h	5.35
FC(F)(F)c1cccc(Nc2ncnc3ccc(-c4ccc(CN5CCOCC5)cc4)cc23)c1	cell growth or viability, MTT	24 h	5.07
CC(C)[C@H](N)c1nc2cc(-c3ccncc3F)sc2c(=O)[nH]1	cell growth or viability, MTT	–	5.92
Cc1ccc2nc(-c3c(F)cccc3Cl)[nH]c2c1	cell growth or viability, MTT	48 h	4.46
CC(=O)O[C@H]1C(=O)[C@@]2(C)[C@H]([C@H](OC(=O)c3ccccc3)[C@]3(O)C[C@H](OC(=O)[C@H](O)[C@@H](NC(=O)c4ccccc4)c4ccccc4)C(C)=C1C3(C)C)[C@]1(OC(C)=O)CO[C@@H]1C[C@@H]2O	cell growth or viability, ATP luminescence	72 h	8.22
Clc1ccccc1-c1nc2ccccc2[nH]1	cell growth or viability, MTT	48 h	4.30
COc1ccc(-c2nc(C(=O)Nc3nnc(-c4cc5ccccc5[nH]4)s3)cc3c2[nH]c2ccccc23)cc1	cell growth or viability, MTT	72 h	5.48
O=C(c1cc(Cc2n[nH]c(=O)c3ccccc23)ccc1F)N1CCN(C(=O)C2CC2)CC1	cell growth or viability, MTT	48 h	3.61
CC(=O)CC(=O)[c-]1cccc1.[Fe+2].c1cc[cH-]c1	cell growth or viability, MTT	96 h	4.33

Structure (SMILES)	assay	setting	pIC50
[Na+].[Na+].[Na+].[O]=[V]([O-])([O-])[O-]	cell migration, inhibitor	–	5.25
C[C@@H]1C[C@H](c2ccc(Br)cc2)c2c(cc3ccccn23)C(=O)O1 (racemic)	cell growth or viability, resazurin	72 h	4.78
FC(F)(F)c1cccc(Nc2ncnc3ccc(NCc4ccccc4)cc23)c1	cell growth or viability, MTT	24 h	4.90
CC(C)C[C@H](NC(=O)[C@H](Cc1ccccc1)NC(=O)c1cnccn1)B(O)O	cell growth or viability, ATP luminescence	–	7.89
C=CCn1c(-c2ccc([N+](=O)[O-])cc2)nc2ccccc21	cell growth or viability, MTT	–	4.36
O=C(C=C[c-]1cccc1)c1sccc1Br.[Fe+2].c1cc[cH-]c1	cell growth or viability, MTT	72 h	5.18
Oc1ccccc1-c1nc2ccccc2[nH]1	cell growth or viability, MTT	48 h	4.44
COc1cccc2c1C(=O)c1c(O)c3c(c(O)c1C2=O)C[C@@](O)(C(=O)CO)C[C@@H]3O[C@H]1C[C@H](N)[C@H](O)[C@H](C)O1	cell growth or viability, MTT	72 h	5.83
C[C@@H]1C[C@@H](c2cccc(Cl)c2)c2c(cc3ccccn23)C(=O)O1 (racemic)	cell growth or viability, resazurin	72 h	< 4.00
COc1cc(/C=C2\SC(=O)NC2=O)ccc1OCc1ccc(Cl)cc1Cl	cell growth or viability, MTT	48 h	4.59
O=C(CCl)Nc1ccc2c(Nc3cccc(C(F)(F)F)c3)ncnc2c1	cell growth or viability, MTT	24 h	5.16
COc1ccc(-c2nc3ccccc3[nH]2)cc1OC	cell growth or viability, MTT	48 h	4.30
C[C@@H]1C[C@H](c2cccc(F)c2)c2c(cc3ccccn23)C(=O)O1 (racemic)	cell growth or viability, resazurin	72 h	4.10
CC(=O)Nc1nc(C)c(-c2csc(Nc3ccccc3)n2)s1	cell growth or viability, MTT	72 h	4.80
Oc1ccc(Br)cc1-c1nc2ccccc2[nH]1	cell growth or viability, MTT	48 h	4.89
Oc1ccccc1-c1ccc2ncnc(Nc3cccc(C(F)(F)F)c3)c2c1	cell growth or viability, MTT	24 h	5.07
COc1cccc([C@@H]2C[C@@H](C)OC(=O)c3cc4ccccn4c32)c1 (racemic)	cell growth or viability, resazurin	72 h	4.28
Cc1cc(NS(=O)(=O)c2ccc(NC(=O)COc3ccc(C(C)(C)c4ccccc4)cc3)cc2)nc(C)n1	cell growth or viability, MTT	48 h	4.41
CC(=O)O[C@@]12CO[C@@H]1C[C@H](O)[C@@]1(C)C(=O)[C@H](O)C3=C(C)[C@@H](OC(=O)[C@H](O)[C@@H](NC(=O)OC(C)(C)C)c4ccccc4)C[C@@](O)([C@@H](OC(=O)c4ccccc4)[C@H]21)C3(C)C	cell growth or viability, resazurin	72 h	7.70
CCOc1ccc(-c2nc3ccccc3[nH]2)cc1	cell growth or viability, MTT	48 h	< 4.00
Oc1cccc(Nc2ccc3ncnc(Nc4cccc(C(F)(F)F)c4)c3c2)c1	cell growth or viability, MTT	24 h	5.48
C[C@@H]1C[C@@H](c2ccc3c(c2)OCO3)c2c(cc3ccccn23)C(=O)O1 (racemic)	cell growth or viability, resazurin	72 h	4.53
FC(F)(F)c1cccc(Nc2ncnc3ccc(-c4ccc5c(c4)OCO5)cc23)c1	cell growth or viability, MTT	24 h	5.14
COc1ccc(/C=C/C(=O)c2cc(Br)ccc(=O)c2O)cc1	cell growth or viability, MTT	72 h	4.58
